Test results published in PMC9826232 (Chemmedchem, 2022).

Legend:
NCI‐H441 (G12 V) = test: CellTiter-Glo cell viability assay, NCI-H441; type: cell-based; conditions: Homo sapiens, NCI-H441, 72 h, read-out: Cellular activity IC50, NCI‐H441 (G12 V)
Method in brief: (§1)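 Cells seeded, then held 24 h at 37 °C/5 % CO2 before test compound in DMSO was added at various concentrations. Plates were incubated a further 72 h at 37 °C, 5 % CO2, humidified. Controls were DMSO vehicle and 10 μM staurosporine. CellTiter-Glo reagent was added at equal volume to the medium, then 2 min shaking and 10 min at room temperature before luminescence (ATP) reading. IC50 from dose-response fit; plates accepted only if Z' ≥0.5, from 16 control values each.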

K‐Ras(G12D) = K‐Ras(G12D) (Homo sapiens, UniProt P01116, G12D); test: Nucleotide exchange assay; type: biochemical
Sequence of K‐Ras(G12D) (P01116 1-188 isoform P01116-2 G12D): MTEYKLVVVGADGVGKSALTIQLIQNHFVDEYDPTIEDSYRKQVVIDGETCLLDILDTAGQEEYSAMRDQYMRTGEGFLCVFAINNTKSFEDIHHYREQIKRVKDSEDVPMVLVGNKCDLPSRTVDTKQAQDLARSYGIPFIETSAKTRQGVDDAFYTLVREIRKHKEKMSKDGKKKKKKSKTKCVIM
Method in brief: (§2)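 SOS1 (final 30.2 nM for G12D, 4.6 nM for wild type) and GTP (1 μM final) follow. Incubated overnight at room temperature, then GDP detection reagent for 1 h. Luminescence read; IC50 from sigmoidal curves.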

[1] = cited from earlier work
K‐Ras wild type protein = K‐Ras wild type protein (Homo sapiens, UniProt P01116); test: Nucleotide exchange assay; type: biochemical
Sequence of K‐Ras wild type protein (P01116 1-188 isoform P01116-2): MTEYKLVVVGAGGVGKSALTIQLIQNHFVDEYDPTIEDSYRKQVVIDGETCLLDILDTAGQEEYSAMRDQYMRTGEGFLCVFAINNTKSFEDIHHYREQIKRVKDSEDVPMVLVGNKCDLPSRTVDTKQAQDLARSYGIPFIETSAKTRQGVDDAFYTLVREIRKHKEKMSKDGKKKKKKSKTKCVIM
Method in brief: as §2

[2] = Control assay for nucleotide exchange assay; conditions: 3 mM compound; percent of control
H358 (G12 C) = test: CellTiter-Glo cell viability assay, H358; type: cell-based; conditions: Homo sapiens, NCI-H358, 72 h, read-out: Cellular activity IC50, H358 (G12 C)
Method in brief: as §1

HCT15 (G13D) = test: CellTiter-Glo cell viability assay, HCT15; type: cell-based; conditions: Homo sapiens, HCT-15, 72 h, read-out: Cellular activity IC50, HCT15 (G13D)
Method in brief: as §1

A549 (G12S) = test: CellTiter-Glo cell viability assay, A549; type: cell-based; conditions: Homo sapiens, A549, 72 h, read-out: Cellular activity IC50, A549 (G12S)
Method in brief: as §1

SNU‐1 (G12D) = test: CellTiter-Glo cell viability assay, SNU-1; type: cell-based; conditions: Homo sapiens, SNU1, 72 h, read-out: Cellular activity IC50, SNU‐1 (G12D)
Method in brief: as §1

Compound: O=[N+]([O-])c1ccc(NN=C(c2ccc(O)cc2)c2ccc(O)cc2)c([N+](=O)[O-])c1 [7 a, 4,4′‐((2‐(2,4‐Dinitrophenyl)hydrazinylidene)methylene)diphenol]
- IC50 (NCI‐H441 (G12 V)): 22.8 ± 4.2 µM
- IC50 (K‐Ras(G12D)): 236 ± 46 µM
- tolerability [1]: well tolerated
- IC50 (K‐Ras wild type protein): 306 ± 49 µM
- WT %CRTL (3 mM) [2]: 26%
- IC50 (H358 (G12 C)): 20.9 ± 0.8 µM
- IC50 (HCT15 (G13D)): 18.9 ± 0.6 µM
- IC50 (A549 (G12S)): 16.1 ± 1.5 µM
- IC50 (SNU‐1 (G12D)): 16.7 ± 1.2 µM
